Data: ChEMBL document CHEMBL3351896, “Small Molecule that Reverses Dexamethasone Resistance in T-cell Acute Lymphoblastic Leukemia (T-ALL)” (ACS Med Chem Lett, 2014)
Active and inactive are the calls of the source. The rule behind the calls is not given here.

How the values were obtained:
Assay type in all cases: functional, cell-based
[1] = Growth inhibition of human CUTLL1 cells in absence of 1 uM dexamethasone after 48 hrs by alamar blue assay; settings: CUTLL1, 48 h
In short: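 CUTLL1 cells given compound alone or with dexamethasone 1 μM. Growth inhibition measured by alamar blue after 48 h.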

CUTLL1 [2] = test: Growth inhibition of human CUTLL1 cells at 50 uM in presence of staurosporine after 48 hrs by alamar blue assay
CUTLL1 [3] = test: Growth inhibition of human CUTLL1 cells at 50 uM in presence of taxol after 48 hrs by alamar blue assay
CUTLL1 [4] = test: Growth inhibition of human CUTLL1 cells with high GR expression levels at 50 uM after 48 hrs by alamar blue assay
In short: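 Human CUTLL1 T-ALL cells engineered to express high (overexpressed) or low (knockdown) glucocorticoid receptor levels. Exposed to compound alone or with 1 μM dexamethasone. Alamar blue growth inhibition read after 48 h.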

CUTLL1 [5] = test: Increase in GR expression in human CUTLL1 cells at 25 to 50 uM in presence of 1 uM dexamethasone after 24 hrs by RT-qPCR method
In short: (§1)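 CUTLL1 cells exposed to compound (25 or 50 μM) alone, with 1 μM dexamethasone, or with dexamethasone plus 1 μM RU486, for 6 or 24 h. GR measured as protein by Western blot and as transcript by RT-qPCR.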

CUTLL1 [6] = test: Increase in GR expression in human CUTLL1 cells at 25 to 50 uM in presence of 1 uM dexamethasone and 1 uM […] and glucocorticoid receptor antagonist RU486 after 24 hrs by Western blotting method; in short: as §1
CUTLL1 [7] = test: Effect on ZFP36L2 gene expression in human CUTLL1 cells in presence of 1 uM dexamethasone at 30 uM after 24 hrs by microarray method
In short: (§2)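 Human CUTLL1 T-ALL cells exposed for 24 h to vehicle (DMSO), dexamethasone alone (1 μM), test compound alone (30 μM), or dexamethasone 1 μM plus compound 30 μM, each in triplicate. Expression profiled by microarray. Glucocorticoid-regulated gene sets from ALL patients on glucocorticoid therapy scored by GSEA. Leading-edge genes compared between the combination and dexamethasone alone.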

CUTLL1 [8] = test: Effect on GGNBP2 gene expression in human CUTLL1 cells in presence of 1 uM dexamethasone at 30 uM after 24 hrs by microarray method
In short: (§3)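 CUTLL1 T-ALL cells exposed 24 h to vehicle (DMSO), dexamethasone alone (1 μM), test agent alone (30 μM), or dexamethasone (1 μM) plus test agent (30 μM), in triplicate. Expression profiled by microarray. Leading-edge genes from GSEA were compared between the dexamethasone-plus-agent and dexamethasone-alone groups, using glucocorticoid-regulated gene sets from ALL patients on glucocorticoid therapy.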

CUTLL1 [9] = test: Effect on BTG1 gene expression in human CUTLL1 cells in presence of 1 uM dexamethasone at 30 uM after 24 hrs by microarray method; in short: as §3
CUTLL1 [10] = test: Effect on SPC25 gene expression in human CUTLL1 cells in presence of 1 uM dexamethasone at 30 uM after 24 hrs by microarray method; in short: as §2
CUTLL1 [11] = test: Effect on POLE3 gene expression in human CUTLL1 cells in presence of 1 uM dexamethasone at 30 uM after 24 hrs by microarray method; in short: as §2
CUTLL1 [12] = test: Effect on TIFA gene expression in human CUTLL1 cells in presence of 1 uM dexamethasone at 30 uM after 24 hrs by microarray method; in short: as §2
CUTLL1 [13] = test: Effect on MCM10 gene expression in human CUTLL1 cells in presence of 1 uM dexamethasone at 30 uM after 24 hrs by microarray method; in short: as §3
CUTLL1 [14] = test: Effect on BCCIP gene expression in human CUTLL1 cells in presence of 1 uM dexamethasone at 30 uM after 24 hrs by microarray method; in short: as §3
CUTLL1 [15] = test: Effect on PCNA gene expression in human CUTLL1 cells in presence of 1 uM dexamethasone at 30 uM after 24 hrs by microarray method; in short: as §2
CUTLL1 [16] = test: Effect on RUVBL1 gene expression in human CUTLL1 cells in presence of 1 uM dexamethasone at 30 uM after 24 hrs by microarray method; in short: as §2
CUTLL1 [17] = test: Effect on SKP2 gene expression in human CUTLL1 cells in presence of 1 uM dexamethasone at 30 uM after 24 hrs by microarray method; in short: as §2
CUTLL1 [18] = test: Effect on CHAF1A gene expression in human CUTLL1 cells in presence of 1 uM dexamethasone at 30 uM after 24 hrs by microarray method; in short: as §3
CUTLL1 [19] = test: Effect on NHP2 gene expression in human CUTLL1 cells in presence of 1 uM dexamethasone at 30 uM after 24 hrs by microarray method; in short: as §3
CUTLL1 [20] = test: Effect on GINS2 gene expression in human CUTLL1 cells in presence of 1 uM dexamethasone at 30 uM after 24 hrs by microarray method; in short: as §3
CUTLL1 [21] = test: Effect on SOCS1 gene expression in human CUTLL1 cells in absence of 1 uM dexamethasone at 30 uM after 24 hrs by microarray method; in short: as §2
CUTLL1 [22] = test: Effect on ZFP36L2 gene expression in human CUTLL1 cells in absence of 1 uM dexamethasone at 30 uM after 24 hrs by microarray method; in short: as §2
CUTLL1 [23] = test: Effect on SMAP2 gene expression in human CUTLL1 cells in absence of 1 uM dexamethasone at 30 uM after 24 hrs by microarray method; in short: as §2
CUTLL1 [24] = test: Effect on DDIT4 gene expression in human CUTLL1 cells in absence of 1 uM dexamethasone at 30 uM after 24 hrs by microarray method; in short: as §3
CUTLL1 [25] = test: Effect on APITD1 gene expression in human CUTLL1 cells in absence of 1 uM dexamethasone at 30 uM after 24 hrs by microarray method; in short: as §3
CUTLL1 [26] = test: Effect on SPC25 gene expression in human CUTLL1 cells in absence of 1 uM dexamethasone at 30 uM after 24 hrs by microarray method; in short: as §2
CUTLL1 [27] = test: Effect on BRCA1 gene expression in human CUTLL1 cells in absence of 1 uM dexamethasone at 30 uM after 24 hrs by microarray method; in short: as §3
CUTLL1 [28] = test: Effect on TIFA gene expression in human CUTLL1 cells in absence of 1 uM dexamethasone at 30 uM after 24 hrs by microarray method; in short: as §2
CUTLL1 [29] = test: Effect on SKP2 gene expression in human CUTLL1 cells in absence of 1 uM dexamethasone at 30 uM after 24 hrs by microarray method; in short: as §2
CUTLL1 [30] = test: Effect on CDC25A gene expression in human CUTLL1 cells in absence of 1 uM dexamethasone at 30 uM after 24 hrs by microarray method; in short: as §3
CUTLL1 [31] = test: Effect on FEN1 gene expression in human CUTLL1 cells in absence of 1 uM dexamethasone at 30 uM after 24 hrs by microarray method; in short: as §3
CUTLL1 [32] = test: Effect on ALYREF gene expression in human CUTLL1 cells in absence of 1 uM dexamethasone at 30 uM after 24 hrs by microarray method; in short: as §3
CUTLL1 [33] = test: Effect on TK1 gene expression in human CUTLL1 cells in absence of 1 uM dexamethasone at 30 uM after 24 hrs by microarray method; in short: as §2

SMILES: Nc1ncc(-c2ccncc2)c(C2CC2)n1
- EC50 [1]: ≥ 100 µM
- growth inhibition (GI) (CUTLL1 [2]): inactive
- growth inhibition (GI) (CUTLL1 [3]): inactive
- growth inhibition (GI) (CUTLL1 [4]): inactive
- Activity (CUTLL1 [5]): Active
- Activity (CUTLL1 [6]): inactive
- Activity (CUTLL1 [7]): Active
- Activity (CUTLL1 [8]): Active
- Activity (CUTLL1 [9]): Active
- Activity (CUTLL1 [10]): Active
- Activity (CUTLL1 [11]): Active
- Activity (CUTLL1 [12]): Active
- Activity (CUTLL1 [13]): Active
- Activity (CUTLL1 [14]): Active
- Activity (CUTLL1 [15]): Active
- Activity (CUTLL1 [16]): Active
- Activity (CUTLL1 [17]): Active
- Activity (CUTLL1 [18]): Active
- Activity (CUTLL1 [19]): Active
- Activity (CUTLL1 [20]): Active
- Activity (CUTLL1 [21]): inactive
- Activity (CUTLL1 [22]): inactive
- Activity (CUTLL1 [23]): inactive
- Activity (CUTLL1 [24]): inactive
- Activity (CUTLL1 [25]): inactive
- Activity (CUTLL1 [26]): inactive
- Activity (CUTLL1 [27]): inactive
- Activity (CUTLL1 [28]): inactive
- Activity (CUTLL1 [29]): inactive
- Activity (CUTLL1 [30]): inactive
- Activity (CUTLL1 [31]): inactive
- Activity (CUTLL1 [32]): inactive
- Activity (CUTLL1 [33]): inactive
